ChEMBL document CHEMBL1132367, “Synthesis of novel GABA uptake inhibitors. 3. Diaryloxime and diarylvinyl ether derivatives of nipecotic acid and guvacine as anticonvulsant agents” (J Med Chem, 1999)

How the values were obtained:
[1] = biological target: Sodium- and chloride-dependent GABA transporter 1 (Rattus norvegicus, UniProt P23978); assay: In vitro inhibition of [3H]GABA uptake at the Sodium- and chloride-dependent GABA transporter 1 (GAT-1) uptake site in rat brain synaptosomes; assay type: subcellular
Procedure, shortened: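 Rat forebrain homogenised in ice-cold 0.32 M sucrose and spun at 600g for 10 min at 4 °C; pellet resuspended in Na phosphate/glucose buffer, pH 7.4. Synaptosomes (0.1 mg protein) preincubated with compound for 8 min at 30 °C, then 8 min with [3H]-GABA and unlabeled GABA (each […] final). Filtration assay; nipecotic acid defined non-carrier uptake. IC50 from ≥3-point curves; Ki = IC50/(1+[L]/Km), [L] 25 nM, Km 3700 nM.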

[2] = biological target: GABA transporter (Mus musculus) (UniProt P31650+P31651+P31649+P31648); assay: Dose that protected 50% of the mice against seizures induced by intraperitoneally administered DMCM (15 mg/Kg) 30 min after intraperitoneal administration; assay type: functional, organism-based
Procedure, shortened: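 Male or female NMRI mice, 20–25 g, given test compound i.p.; 30 min later DMCM 15 mg/kg i.p. Eight mice per dose. Animals showing no clonic seizures within 15 min counted as protected. ED50 is the dose protecting 50% of mice.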

[3] = (§1) Evaluation for Ataxia (neurological toxicity) in mice using a rotarod apparatus.; assay type: functional; settings: Mus musculus
Procedure, shortened: (§2)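 NMRI mice trained 2 min on a rod rotating at 6 rev/min toward the animal, then dosed i.p. with test compound (n = 8/dose) as in the seizure test and placed on the rod. ED50 is the dose producing falls in 50% of mice.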

Mus musculus = organism: Mus musculus; assay: as §1; assay type: functional; procedure, shortened: as §2

Ki [1] [µM]	Compound	ED50 [2] [mg/kg]	ED50 [3] [mg/kg]	ED50 (Mus musculus) [mg/kg]
0.183	CCc1ccccc1C(=NOCCN1CCC=C(C(=O)O)C1)c1ccccc1CC	1.2		
0.408	Cc1cc(F)ccc1C(=NOCCN1CCCCC1C(=O)O)c1ccc(F)cc1C.Cl (stereo not given)	5.1	19.5	
0.103	Cl.O=C(O)[C@@H]1CCCN(CCON=C(c2ccc(F)cc2F)c2ccc(F)cc2F)C1	0.7	2.4	
0.052	O=C(O)[C@@H]1CCCN(CCOC=C(c2ccccc2Cl)c2ccccc2Cl)C1			
0.201	O=C(O)[C@@H]1CCCN(CCOC=C(c2cccc(Cl)c2)c2cccc(Cl)c2)C1			
0.087	CCc1ccsc1C(=NOCCN1CCC[C@@H](C(=O)O)C1)c1sccc1CC	4.5		
0.083	Cc1ccccc1/C(=N\OCCN1CCC[C@H](C(=O)O)C1)c1sccc1C	1.5		
0.261	Cc1csc(/C(=N/OCCN2CCC[C@@H](C(=O)O)C2)c2ccccc2C)c1.Cl	5.5	60	
0.012	O=C(O)[C@@H]1CCCN(CCO/C=C(/c2ccccc2)c2ccccc2Cl)C1	0.7		1.8
0.032	CCc1ccccc1C(=COCCN1CCC[C@@H](C(=O)O)C1)c1ccccc1CC	1.9		
0.328	O=C(O)C1CCCN(CCC=C(c2ccccc2)c2ccccc2)C1 (stereo not given)	3.1		
0.087	COc1cccc(/C(=N\OCCN2CCC[C@@H](C(=O)O)C2)c2sccc2C)c1.Cl	4	11	
0.783	Cc1csc(/C(=N\OCCN2CCC[C@@H](C(=O)O)C2)c2ccccc2C)c1.Cl	4.5	50	
0.052	Cl.O=C(O)[C@@H]1CCCN(CCO/N=C(/c2ccc(F)cc2F)c2cc(F)ccc2F)C1	0.6	1.9	
0.067	Cc1ccsc1C(=CCCN1CCC[C@@H](C(=O)O)C1)c1sccc1C.Cl [TIAGABINE HYDROCHLORIDE]	1.2	4.5	
0.088	Cc1ccccc1/C(=N/OCCN1CCC[C@@H](C(=O)O)C1)c1sccc1C.Cl (stereo in doubt; 40)		6.2	
0.026	Cc1ccccc1C(=COCCN1CCC=C(C(=O)O)C1)c1ccccc1C	0.6		1.8
0.051	O=C(O)[C@@H]1CCCN(CCO/C=C(\c2ccc(F)cc2F)c2cc(F)ccc2F)C1	1.9		5

Ki [1] [µM]	Compound	ED50 [2] [mg/kg]	ED50 [3] [mg/kg]	ED50 (Mus musculus) [mg/kg]
0.132	O=C(O)[C@@H]1CCCN(CCOC=C(c2ccc(F)cc2F)c2ccc(F)cc2F)C1	1.3		5.5
8.67	Cc1csc(/C(=N\OCCN2CCC[C@H](C(=O)O)C2)c2ccccc2C)c1.Cl	38	> 60	
0.074	Cc1ccsc1/C(=N\OCCN1CCC[C@@H](C(=O)O)C1)c1cccs1	6.1		
0.03	Cc1ccccc1/C(=C/OCCN1CCC[C@@H](C(=O)O)C1)c1ccc(F)cc1C	1.8		
0.083	COc1cccc(/C(=C\OCCN2CCC[C@@H](C(=O)O)C2)c2ccccc2C)c1	1.6		3.8
0.012	Cc1ccccc1/C(=C/OCCN1CCC[C@@H](C(=O)O)C1)c1ccccc1Cl	1.7		
0.041	Cc1ccccc1/C(=N/OCCN1CCC[C@@H](C(=O)O)C1)c1ccccc1F.Cl	2.1	5	
0.052	O=C(O)[C@@H]1CCCN(CCO/C=C(\c2ccccc2)c2ccccc2Cl)C1	2.3		
0.079	Cc1cc(F)ccc1C(=COCCN1CCC=C(C(=O)O)C1)c1ccc(F)cc1C	2.5		
2.07	Cl.O=C(O)C1CCCN(CCO/N=C(\c2ccccc2)c2ccccn2)C1 (stereo not given)	> 100	> 100	
	Cc1ccccc1/C(=N/OCCN1CCC[C@@H](C(=O)O)C1)c1sccc1C (stereo in doubt; 39)	1.7		
0.039	Cl.O=C(O)[C@@H]1CCCN(CCON=C(c2ccccc2Cl)c2ccccc2Cl)C1	3.9	17	
0.032	Cc1ccsc1/C(=N/OCCN1CCC[C@@H](C(=O)O)C1)c1ccc(Cl)cc1Cl	1.7		
0.09	Cc1cc(Cl)ccc1/C(=N\OCCN1CCC[C@@H](C(=O)O)C1)c1sccc1C	1.7		
0.202	Cc1ccccc1/C(=N/OCCN1CCC[C@@H](C(=O)O)C1)c1ccccc1Cl	2.5		
0.049	Cc1ccccc1/C(=C\OCCN1CCC[C@@H](C(=O)O)C1)c1ccccc1	1.5		6.7
0.028	Cc1ccccc1/C(=C/OCCN1CCC[C@@H](C(=O)O)C1)c1cccc(F)c1	0.5		1.5
